These results are taken from ChEMBL document CHEMBL1140299, “1-Benzhydryl-3-phenylurea and 1-benzhydryl-3-phenylthiourea derivatives: new templates among the CB1 cannabinoid receptor inverse agonists” (J Med Chem, 2005).

Structures are written as SMILES.

The term Ki denotes the equilibrium dissociation constant of an inhibitor or competing ligand from its target. High values mean a looser hold on the target, low ones a stronger hold on the target. By Emax is commonly meant the greatest response seen or fitted, relative to the assay's reference. A word on the EC50: it is the concentration giving half of the maximal effect. The low end stands for higher potency in that assay, the high end for lower potency in that assay.

Sequence of Cannabinoid receptor 2 (Homo sapiens) (P34972 whole entry): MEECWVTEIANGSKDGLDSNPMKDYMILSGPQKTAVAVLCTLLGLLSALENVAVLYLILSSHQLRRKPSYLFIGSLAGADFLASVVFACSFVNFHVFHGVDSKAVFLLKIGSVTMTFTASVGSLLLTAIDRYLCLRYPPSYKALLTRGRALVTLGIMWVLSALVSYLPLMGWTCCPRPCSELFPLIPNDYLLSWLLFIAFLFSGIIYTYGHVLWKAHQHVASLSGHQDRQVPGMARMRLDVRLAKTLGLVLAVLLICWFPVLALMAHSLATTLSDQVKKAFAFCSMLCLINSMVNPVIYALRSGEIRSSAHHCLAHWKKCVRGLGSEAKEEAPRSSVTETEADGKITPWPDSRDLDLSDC

In the first assay the target is T1, Cannabinoid receptor 1 (Homo sapiens, UniProt P21554). Briefly: biochemical. It is filed as cell-based, CHO.
T1 sequence (P21554 whole entry): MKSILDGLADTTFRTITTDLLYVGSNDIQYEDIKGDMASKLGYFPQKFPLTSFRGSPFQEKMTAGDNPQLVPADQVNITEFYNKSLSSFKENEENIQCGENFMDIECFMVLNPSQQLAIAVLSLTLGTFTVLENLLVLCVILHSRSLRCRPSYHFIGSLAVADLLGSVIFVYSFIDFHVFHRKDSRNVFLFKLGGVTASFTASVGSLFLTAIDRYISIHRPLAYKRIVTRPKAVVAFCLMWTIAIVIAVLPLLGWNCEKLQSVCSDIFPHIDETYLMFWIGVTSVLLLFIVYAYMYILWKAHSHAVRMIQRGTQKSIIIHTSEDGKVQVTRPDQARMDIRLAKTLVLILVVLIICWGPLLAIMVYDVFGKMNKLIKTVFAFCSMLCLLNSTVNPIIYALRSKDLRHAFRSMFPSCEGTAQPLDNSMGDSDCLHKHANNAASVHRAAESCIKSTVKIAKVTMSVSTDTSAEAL
Settings: not given
As for `O=C(Nc1ccc(Br)cc1)NC(c1ccc(Cl)cc1)c1ccc(Cl)cc1`, the Ki is listed as 1.25 µM (antagonist).

On to `O=C(Nc1ccccc1)NC(c1ccc(Br)cc1)c1ccc(Br)cc1`, for which the Ki was 2.9 µM (antagonist). Regarding `O=C(Nc1ccc(Cl)cc1)NC(c1ccc(Cl)cc1)c1ccc(Cl)cc1`, the Ki is 1.1 µM (antagonist). Turning to `CCCCCCC(C)(C)c1cc(O)c2c(c1)OC(C)(C)[C@H]1CC=C(CO)C[C@H]21` [DEXANABINOL], the Ki is 0.019 µM (antagonist). Still for that read-out and setting: the figure for `O=C1N(c2ccccc2)C(=S)NC1(c1ccc(Br)cc1)c1ccc(Br)cc1` is 3.45 µM (antagonist); for `S=C(Nc1ccccc1)NC(c1ccc(Cl)cc1)c1ccc(Cl)cc1` it is 2.9 µM (antagonist). Turning to `O=C(Nc1ccccc1)NC(c1ccc(Cl)cc1)c1ccc(Cl)cc1`, the Ki is listed as 7.05 µM (antagonist).

For the compound `O=C1N(c2ccc(Cl)cc2)C(=S)NC1(c1ccc(Br)cc1)c1ccc(Br)cc1`, the Ki is reported as 2.75 µM (antagonist). For the compound `O=C(Nc1ccc(Br)cc1)NC(c1ccc(I)cc1)c1ccc(I)cc1`, the Ki is 0.75 µM (antagonist). On the same count and under the same terms, then `O=C(Nc1ccc(Br)cc1)NC(c1ccc(Br)cc1)c1ccc(Br)cc1`, with 0.5 µM (antagonist). Still for that read-out and setting: the figure for `S=C(Nc1ccc(Cl)cc1)NC(c1ccc(Br)cc1)c1ccc(Br)cc1` is 1.5 µM (antagonist); for `O=C(Nc1ccc(Cl)cc1)NC(c1ccc(Br)cc1)c1ccc(Br)cc1` it is 0.65 µM (antagonist); for `S=C(Nc1ccc(Cl)cc1)NC(c1ccc(Cl)cc1)c1ccc(Cl)cc1` it is 1.9 µM (antagonist). Consider `S=C(Nc1ccccc1)NC(c1ccc(Br)cc1)c1ccc(Br)cc1`, for which the Ki is given as 1.8 µM (antagonist).

The target in a further assay is T1, Cannabinoid receptor 1.
Assay: not given
The note with it: filed as agonist, at 10 µM.
As for `CCCCCCC(C)(C)c1cc(O)c2c(c1)OC(C)(C)[C@H]1CC=C(CO)C[C@H]21` [DEXANABINOL], the Emax is 200%.

The same assay, now with this note: filed as inverse agonist, at 10 µM.
Turning to `O=C(Nc1ccc(Br)cc1)NC(c1ccc(Cl)cc1)c1ccc(Cl)cc1`, the Emax is -66%. Still for that read-out and setting: then `O=C(Nc1ccc(Cl)cc1)NC(c1ccc(Cl)cc1)c1ccc(Cl)cc1`, with -74%; and `O=C(Nc1ccc(Br)cc1)NC(c1ccc(Br)cc1)c1ccc(Br)cc1`, with -61%; and `S=C(Nc1ccc(Cl)cc1)NC(c1ccc(Br)cc1)c1ccc(Br)cc1`, with -61%. For `O=C(Nc1ccc(Cl)cc1)NC(c1ccc(Br)cc1)c1ccc(Br)cc1`, the Emax was -72%.

Another assay addresses T1, Cannabinoid receptor 1. Briefly: Activity at human CB1 receptor by [35S]GTP-gamma-S binding stimulation assay. It is filed as functional.
Settings: not given
In the case of `O=C(Nc1ccc(Br)cc1)NC(c1ccc(Cl)cc1)c1ccc(Cl)cc1`, the EC50 is 700 nM (inverse agonist).

`O=C(Nc1ccc(Cl)cc1)NC(c1ccc(Cl)cc1)c1ccc(Cl)cc1`: the EC50 is 1050 nM (inverse agonist). For `CCCCCCC(C)(C)c1cc(O)c2c(c1)OC(C)(C)[C@H]1CC=C(CO)C[C@H]21` [DEXANABINOL], the EC50 is 0.6 nM (inverse agonist).

As to `O=C(Nc1ccc(Br)cc1)NC(c1ccc(Br)cc1)c1ccc(Br)cc1`, the EC50 is on record as 500 nM (inverse agonist). For the compound `S=C(Nc1ccc(Cl)cc1)NC(c1ccc(Br)cc1)c1ccc(Br)cc1`, the EC50 was 1250 nM (inverse agonist). For the compound `O=C(Nc1ccc(Cl)cc1)NC(c1ccc(Br)cc1)c1ccc(Br)cc1`, the EC50 is given as 450 nM (inverse agonist).

The next assay addresses Cannabinoid receptor 2 (Homo sapiens) (UniProt P34972). In words: Displacement of [3H]CP-55940 from human CB2 receptor expressed in CHO cells at 10 uM. Type of assay: cell-based.
Settings: not given
The procedure, abridged:
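Competition binding on membranes of cells expressing hCB2 (40 µg per tube) with [3H]-CP-55940 (1 nM) at 30 °C for 1 h. Buffer: 50 mM Tris-HCl, 3 mM MgCl2, 1 mM EDTA, 0.5% BSA, pH 7.4. DMSO stocks diluted 100× into buffer. Nonspecific binding defined with 10 µM HU-210. Bound label collected by filtration on PEI-pretreated GF/B filters and counted by scintillation. Run at least in triplicate.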
Background: Displacement assays read how much labelled ligand stays bound in the presence of the test substance.
For `O=C(Nc1ccc(Br)cc1)NC(c1ccc(Cl)cc1)c1ccc(Cl)cc1`, the Activity was found to be 29%. Take `O=C(Nc1ccccc1)NC(c1ccc(Br)cc1)c1ccc(Br)cc1`: the Activity was found to be 38%. With `O=C1NC(c2ccc(F)cc2)(c2ccc(F)cc2)C(=O)N1c1ccccc1`, the Activity is under 20%. Compound `O=C(Nc1ccc(Cl)cc1)NC(c1ccc(Cl)cc1)c1ccc(Cl)cc1` displayed an Activity of 24%. As for `O=C(Nc1ccc(I)cc1)NC(c1ccc(Br)cc1)c1ccc(Br)cc1`, the Activity amounted to 34%. Still for that read-out and setting: the figure for `O=C1N(c2ccccc2)C(=S)NC1(c1ccc(Br)cc1)c1ccc(Br)cc1` is under 20%; for `S=C(Nc1ccccc1)NC(c1ccc(Cl)cc1)c1ccc(Cl)cc1` it is 23%. Same read-out and setting: then `O=C(Nc1ccc(Cl)cc1)NC(c1ccccc1)c1ccccc1`, with under 20%.

In turn, `O=C1NC(c2ccccc2)(c2ccccc2)C(=O)N1c1ccccc1` gave an Activity of under 20%. On the same count and under the same terms, the figure for `O=C1NC(c2ccccc2)(c2ccccc2)C(=O)N1c1ccc(Br)cc1` is under 20%. On to `O=C(Nc1ccccc1F)NC(c1ccccc1)c1ccccc1`, for which the Activity is under 10%.

`O=C(Nc1ccccc1)NC(c1ccccc1)c1ccccc1` came in with an Activity of under 10%. With `O=C(Nc1ccc(Br)cc1)NC(c1ccccc1)c1ccccc1`, the Activity is under 20%. In turn, `O=C(Nc1ccccc1)NC(c1ccc(F)cc1)c1ccc(F)cc1` displayed an Activity of under 10%. `CCCCCCc1ccc(NC(=O)NC(c2ccc(Br)cc2)c2ccc(Br)cc2)cc1`: the Activity was under 20%. Compound `CCCCCCc1ccc(NC(=O)NC(c2ccccc2)c2ccccc2)cc1` returned an Activity of 24%.

Compound `O=C(Nc1ccccc1)NC(c1ccc(Cl)cc1)c1ccc(Cl)cc1` yielded an Activity of 23%. Take `O=C(Nc1ccc(I)cc1)NC(c1ccccc1)c1ccccc1`: the Activity is under 10%.

As for `O=C1N(c2ccc(Cl)cc2)C(=S)NC1(c1ccc(Br)cc1)c1ccc(Br)cc1`, the Activity is under 20%. Take `COc1ccc(NC(=O)NC(c2ccccc2)c2ccccc2)cc1`: the Activity is under 20%. Still for that read-out and setting: the figure for `O=C(Nc1ccc(Br)cc1)NC(c1ccc(I)cc1)c1ccc(I)cc1` is 19%.

As for `O=C(Nc1ccc(Br)cc1)NC(c1ccc(Br)cc1)c1ccc(Br)cc1`, the Activity came out at 22%. The same measure, in the same setting: the figure for `O=C1NC(c2ccc(Br)cc2)(c2ccc(Br)cc2)C(=O)N1c1ccccc1` is under 20%; for `S=C(Nc1ccc(Cl)cc1)NC(c1ccc(Br)cc1)c1ccc(Br)cc1` it is 29%. Compound `O=C(Nc1ccc(F)cc1)NC(c1ccccc1)c1ccccc1` returned an Activity of under 10%. `O=C(Nc1ccc(Cl)cc1)NC(c1ccc(Br)cc1)c1ccc(Br)cc1` had an Activity of 31%. `O=C(Nc1ccc(CO)cc1)NC(c1ccc(Br)cc1)c1ccc(Br)cc1`: the Activity is under 20%. Compound `S=C(Nc1ccc(Cl)cc1)NC(c1ccc(Cl)cc1)c1ccc(Cl)cc1` registered an Activity of 23%.

On to `S=C(Nc1ccccc1)NC(c1ccc(Br)cc1)c1ccc(Br)cc1`, for which the Activity came out at 29%.
